We go through three compounds from ChEMBL document CHEMBL4033777, “Next-Generation Hypoxic Cell Radiosensitizers: Nitroimidazole Alkylsulfonamides” (J Med Chem, 2018).

Data set [1] deals with HCT-116. The data set is described as follows: Hypoxia radiosensitization activity in human HCT116 cells assessed as survival ratio by measuring ratio of cell survival with radiation in absence to presence of compound at 0.11 mM preincubated for 1 hr followed by 6 to 29 Gy irradiation measured after 10 days by methylene blue staining-based cell counting method. The class given is functional.

Data set [2] concerns HCT-116. The data set is described as follows: Hypoxia radiosensitization activity in human HCT116 cells assessed as survival ratio by measuring ratio of cell survival with radiation in absence to presence of compound at 0.11 mM preincubated for 1 hr followed by 6 to 29 Gy irradiation measured after 10 days by methylene blue staining-based cell counting method relative to misonidazole. The format is functional.

A further data set relates to Mus musculus. As to the kind of experiment: Drug level in NIH-III mouse assessed as maximum achievable dose at 10 ml/kg, iv. The format is ADME. The settings on record: in vivo. Summed up: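 Non-tumor-bearing female NIH-III mice (~20 g) received freshly prepared solutions i.v. at 10 mL/kg in 0.9% saline with 1% DMSO, or saline with 2 molar equivalents NaHCO3 for phosphate prodrugs. MAD was the maximum dose that dissolved in the injection volume.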

For data set [3], the system named is Plasma. As to the kind of experiment: Cmax in plasma of NIH-III mouse xenografted with human HCT116 cells at 0.60 mmol/kg, iv administered as single dose by HPLC analysis. The class given is ADME, organism-based. The arrangement: dose 0.6 mmol/kg, route intravenous. The following applies: in vivo. Summed up: (§1)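 Female NIH-III mice bearing subcutaneous HCT116 xenografts (10^6 cells inoculated). At ca. 300 mm3 tumor size, a single i.v. dose was given at the MAD or 75% of the MTD. Vehicle was 0.9% saline with 1% DMSO, or saline with 2 molar equivalents NaHCO3 for phosphate prodrugs. Plasma and tumor were sampled at multiple times by cardiac puncture and excision, assayed by HPLC, and analysed noncompartmentally.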

A short description of data set [4]: Tmax in plasma of NIH-III mouse xenografted with human HCT116 cells at 0.60 mmol/kg, iv administered as single dose by HPLC analysis. The format is ADME, organism-based. The following applies: 0.6 mmol/kg. Summed up: (§2)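 Female NIH-III mice bearing subcutaneous HCT116 tumors (10^6 cells; ~300 mm3) got a single i.v. dose at the MAD or 75% of the MTD. Vehicle was saline with 1% DMSO, or saline with 2 equivalents of NaHCO3 for the phosphates. Plasma and tumor were sampled at multiple times by cardiac puncture and excision, drug was measured by HPLC, and Tmax came from noncompartmental analysis.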

Data set [5] can be described thus: Cmax in tumor of NIH-III mouse xenografted with human HCT116 cells at 0.60 mmol/kg, iv administered as single dose by HPLC analysis. The format is ADME, organism-based, Neoplasm. The following applies: in vivo. Further details: dose 0.6 mmol/kg, route intravenous. Summed up: as §1
A short description of data set [6]: Tmax in tumor of NIH-III mouse xenografted with human HCT116 cells at 0.60 mmol/kg, iv administered as single dose by HPLC analysis. The format is ADME, organism-based, Neoplasm. The following applies: 0.6 mmol/kg. Summed up:
as §2

Data set [7] relates to HCT-116. The data set is described as follows: In vivo hypoxia radiosensitization activity in human HCT116 cells xenografted in NIH-III mouse assessed as survival ratio by measuring ratio of cell survival with 12.5 Gy radiation in absence to presence of compound at 0.6 mmol/kg, iv pretreated as single dose for 10 mins followed by irradiation measured after 18 hrs by excision assay. The format is functional.

The test system of data set [8] is HCT-116. As to the kind of experiment: Cytotoxicity against human HCT116 cells incubated for 4 hrs under aerobic condition measured after 5 days by sulforhodamine B assay. The format is cell-based. A digest of the protocol:
(§3)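 STR-authenticated, mycoplasma-free HCT116 cells in αMEM + 5% FCS were seeded at 700 cells/well and allowed 2 h to attach. Drug was added from DMSO stocks (<1% DMSO) in serial 3-fold dilutions for 4 h, oxic or anoxic (Pd-catalyst anaerobic chamber, medium pre-equilibrated ≥3 days). After washing, cells regrew for 5 days before SRB staining and IC50 determination.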

Data set [9] has as its system HCT-116. As to the kind of experiment: Cytotoxicity against human HCT116 cells at anoxic IC50 incubated for 1 hr at 21 degC by clonogenic survival assay. The settings on record: hct-116, 1 h.
A short description of data set [10]: Solubility of the compound in alphaMEM containing 5% FCS and 1% DMSO by HPLC analysis. The class given is physicochemical. Summed up:
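Saturated drug solutions were incubated at 37 °C in αMEM with 5% FCS and 1% DMSO. Dissolved drug was quantified by HPLC.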

In data set [11] the test system is HCT-116. The data set is described as follows: Cytotoxicity against human HCT116 cells incubated for 4 hrs under anaerobic condition measured after 5 days by sulforhodamine B assay. The format is functional, cell-based. Summed up:
as §3

The subject of data set [12] is HCT-116. As to the kind of experiment: Hypoxic cytotoxicity ratio of IC50 for human HCT116 cells under oxic condition to IC50 for human HCT116 cells under anoxic condition. A digest of the protocol:
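HCT116 cells, 700 per well and attached 2 h, got a 4 h exposure to 3-fold serial dilutions (<1% DMSO) under air or in a Pd-catalyst anaerobic chamber with pre-equilibrated medium. Cells were washed, regrown 5 days, and stained with sulforhodamine B to give IC50. HCR = oxic IC50 / anoxic IC50.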

The test system of data set [13] is HCT-116. The data set is described as follows: Hypoxia radiosensitization activity in human HCT116 cells assessed as survival ratio by measuring ratio of cell survival with 15 Gy radiation in absence to presence of compound at anoxic IC50 preincubated for 1 hr followed by 15 Gy irradiation measured after 10 days by methylene blue staining-based cell counting method. The format is functional. A digest of the protocol:
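Anoxic HCT116 cells were seeded at 10^5/well and treated at the anoxic IC50 concentration for 1 h at room temperature. They were irradiated with 15 Gy (60Co, ~2 Gy/min) in a sealed steel box, then plated clonogenically. Colonies of >50 cells were counted […]. SR15 = survival with radiation / survival with drug + radiation.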

In data set [14] the test system is HCT-116. The data set is described as follows: Hypoxia radiosensitization activity in human HCT116 cells assessed as sensitizer enhancement ratio by measuring ratio of radiation dose for 1% survival in absence to presence of compound at 0.4 mM preincubated for 1 hr followed by irradiation measured after 10 days by methylene blue staining-based cell counting method. The format is functional.

The subject of data set [15] is HCT-116. The data set is described as follows: Hypoxia radiosensitization activity in human HCT116 cells assessed as sensitizer enhancement ratio by measuring ratio of radiation dose for 1% survival in absence to presence of compound at 0.4 mM preincubated for 1 hr followed by irradiation measured after 10 days by methylene blue staining-based cell counting method relative to misonidazole. The format is functional.

In data set [16] the test system is HCT-116. As to the kind of experiment: Hypoxia radiosensitization activity in human HCT116 cells assessed as survival ratio by measuring ratio of cell survival with radiation in absence to presence of compound at 0.4 mM preincubated for 1 hr followed by 6 to 29 Gy irradiation measured after 10 days by methylene blue staining-based cell counting method. The format is functional.

The test system of data set [17] is HCT-116. As to the kind of experiment: Hypoxia radiosensitization activity in human HCT116 cells assessed as survival ratio by measuring ratio of cell survival with radiation in absence to presence of compound at 0.4 mM preincubated for 1 hr followed by 6 to 29 Gy irradiation measured after 10 days by methylene blue staining-based cell counting method relative to misonidazole. The format is functional.

The test system of data set [18] is Plasma. The data set is described as follows: Cmax in plasma of NIH-III mouse xenografted with human HCT116 cells at 1.12 mmol/kg, iv administered as single dose by HPLC analysis. The following applies: in vivo. Further details: dose 1.12 mmol/kg, route intravenous. The class given is ADME, organism-based. Summed up: as §1
Data set [19] in a line: Tmax in plasma of NIH-III mouse xenografted with human HCT116 cells at 1.12 mmol/kg, iv administered as single dose by HPLC analysis. The format is ADME, organism-based. Summed up:
as §2

The nature of data set [20]: Cmax in tumor of NIH-III mouse xenografted with human HCT116 cells at 1.12 mmol/kg, iv administered as single dose by HPLC analysis. The class given is ADME, organism-based, Neoplasm. Further details: dose 1.12 mmol/kg, route intravenous. The settings on record: in vivo. Summed up: as §1
Data set [21] is described as follows: Tmax in tumor of NIH-III mouse xenografted with human HCT116 cells at 1.12 mmol/kg, iv administered as single dose by HPLC analysis. The format is ADME, organism-based, Neoplasm. A digest of the protocol: as §2
The test system of data set [22] is HCT-116. The data set is described as follows: In vivo hypoxia radiosensitization activity in human HCT116 cells xenografted in NIH-III mouse assessed as survival ratio by measuring ratio of cell survival with 12.5 Gy radiation in absence to presence of compound at 1.12 mmol/kg, iv pretreated as single dose for 10 mins followed by irradiation measured after 18 hrs by excision assay. The class given is functional.

For data set [23], the system named is HCT-116. As to the kind of experiment: Hypoxia radiosensitization activity in human HCT116 cells assessed as sensitizer enhancement ratio by measuring ratio of radiation dose for 1% survival in absence to presence of compound at 0.03 mM preincubated for 1 hr followed by irradiation measured after 10 days by methylene blue staining-based cell counting method. The format is functional.

In data set [24] the test system is HCT-116. As to the kind of experiment: Hypoxia radiosensitization activity in human HCT116 cells assessed as sensitizer enhancement ratio by measuring ratio of radiation dose for 1% survival in absence to presence of compound at 0.03 mM preincubated for 1 hr followed by irradiation measured after 10 days by methylene blue staining-based cell counting method relative to misonidazole. The format is functional.

Data set [25] concerns HCT-116. As to the kind of experiment: Hypoxia radiosensitization activity in human HCT116 cells assessed as survival ratio by measuring ratio of cell survival with radiation in absence to presence of compound at 0.03 mM preincubated for 1 hr followed by 6 to 29 Gy irradiation measured after 10 days by methylene blue staining-based cell counting method. The class given is functional.

Data set [26] has as its system HCT-116. As to the kind of experiment: Hypoxia radiosensitization activity in human HCT116 cells assessed as survival ratio by measuring ratio of cell survival with radiation in absence to presence of compound at 0.03 mM preincubated for 1 hr followed by 6 to 29 Gy irradiation measured after 10 days by methylene blue staining-based cell counting method relative to misonidazole. The class given is functional.

Data set [27] has as its system HCT-116. As to the kind of experiment: Cytotoxicity against human HCT116 cells at anoxic IC50 incubated for 1 hr at 21 degC by sulforhodamine B assay. The format is cell-based. The following applies: hct-116, 1 h.

Molecules are shown by their SMILES. Converted amounts (≈) assume the structure as drawn.

Consider `O=[N+]([O-])c1nccn1CS(=O)(=O)NCCO`, for which the Ratio with HCT-116 [1] is listed as 1.8; in the data set on HCT-116 [7], 2.4. Also, in the data set with HCT-116 [2], the “fold change (FC)” value was found to be 0.47. Besides, the Drug uptake in the data set on Mus musculus amounted to 0.6 mmol/kg. The Cmax in the data set on Plasma [3] stood at 570 µM; in data set [5], 94 µM. Moreover, the figures for the time of peak concentration (Tmax) in [4] and in [6] were 5 min and 10 min, respectively. Besides, the IC50 in the data set on HCT-116 [8] was 380 to 4800 µM. Further, the Activity entry in the data set on HCT-116 [9] was “Non-Toxic”.

As to `O=[N+]([O-])c1nccn1CCS(=O)(=O)NCCN1CCOCC1`, the solubility in [10] is greater than 163000 µM. Further, the half-inhibitory concentration (IC50) in the data set with HCT-116 [11] is 400 µM; in the data set on HCT-116 [8], 380 to 4800 µM. Also, the “Ratio IC50” value with HCT-116 [12] came out at 10. The Ratio is on record as 6 with HCT-116 [13], 1.357 with HCT-116 [14], 5 in the data set on HCT-116 [16] and 2 with HCT-116 [22]. Besides, the “fold change (FC)” value in the data set with HCT-116 [15] turned out to be 0.92; with HCT-116 [17], 0.57. In addition, the Drug uptake in the data set on Mus musculus was 1.12 mmol/kg. Moreover, the peak concentration (Cmax) with Plasma [18] was found to be 1040 µM; in [20], 410 µM. In addition, the Tmax was 5 min in data set [19] and 10 min in data set [21]. The Activity entry with HCT-116 [9] is reported as “Non-Toxic”.

Regarding `O=[N+]([O-])c1nccn1CS(=O)(=O)N1CCOCC1`, in [10], the solubility stood at 1080 µM (≈ 298 µg/mL). For the same compound, the half-inhibitory concentration (IC50) with HCT-116 [11] was 30 µM; in the data set on HCT-116 [8], 380 to 4800 µM. For the same compound, the “Ratio IC50” value in the data set on HCT-116 [12] is on record as 11. Also, the results for the Ratio in the data set on HCT-116 [13], with HCT-116 [23] and with HCT-116 [25] were 3.8, 1.11 and 2, respectively. For the same compound, the “fold change (FC)” value in the data set with HCT-116 [24] came out at 0.87; in the data set on HCT-116 [26], 0.58. The Activity result with HCT-116 [27] is on record as “Non-Toxic”.
